# Screens from PubChem BioAssay.
# This is a sample that favours compounds with a hit; in the whole collection about 2.4% have one here.
# LGR2 antag: blocks bursicon-induced cAMP signaling via Drosophila LGR2 | HEK293 LGR2, CRE-luciferase, bursicon-stimulated, 4 h | inhibition, % at 9.99 µM | actives 0.35% (n = 380,000);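 active means drop in luminescence signal, shown as inhibition above about 50% in the replicate tests, limit read from the data, passing the limit was not always enough; inconclusive means probably only some replicates passing the limit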;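 further: agonist challenge used bursicon conditioned medium at about half maximal strength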
# rRNA inh HTS: selective bacterial rRNA inhibition in E. coli | actives 1.6% (n = 350,000) | GFP signal change (wild-type ribosome), % (no concentration beside the values) | AID 720706 | E. coli WT GFP vs humanized-ribosome RFP mutants, fluorescence, 24 h; active compounds read low; DMSO median 0, no signal -100;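 active means significant combined selectivity score with lowered wild-type GFP, culture density cut under 30%, mutant RFP and density less affected; inactive means any of these conditions unmet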
# E-sel inducer: induces E-selectin expression in human endothelial cells | HUVEC E-selectin immunofluorescence imaging; normalized: neutral wells 0, TNF-alpha wells 100 | AID 686992 | activation, % at 7.58 µM | actives 0.37% (n = 260,000) | P16581;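 active means mean E-selectin-positive cell signal at least 10% of the positive control, reached in at least 60% of replicates, without over 20% cell loss; inconclusive means no rule given, readout overlaps actives, possibly toxicity-flagged; inactive means the rest, including those meeting only one limit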
# Target sequence (P16581 whole entry, looked up): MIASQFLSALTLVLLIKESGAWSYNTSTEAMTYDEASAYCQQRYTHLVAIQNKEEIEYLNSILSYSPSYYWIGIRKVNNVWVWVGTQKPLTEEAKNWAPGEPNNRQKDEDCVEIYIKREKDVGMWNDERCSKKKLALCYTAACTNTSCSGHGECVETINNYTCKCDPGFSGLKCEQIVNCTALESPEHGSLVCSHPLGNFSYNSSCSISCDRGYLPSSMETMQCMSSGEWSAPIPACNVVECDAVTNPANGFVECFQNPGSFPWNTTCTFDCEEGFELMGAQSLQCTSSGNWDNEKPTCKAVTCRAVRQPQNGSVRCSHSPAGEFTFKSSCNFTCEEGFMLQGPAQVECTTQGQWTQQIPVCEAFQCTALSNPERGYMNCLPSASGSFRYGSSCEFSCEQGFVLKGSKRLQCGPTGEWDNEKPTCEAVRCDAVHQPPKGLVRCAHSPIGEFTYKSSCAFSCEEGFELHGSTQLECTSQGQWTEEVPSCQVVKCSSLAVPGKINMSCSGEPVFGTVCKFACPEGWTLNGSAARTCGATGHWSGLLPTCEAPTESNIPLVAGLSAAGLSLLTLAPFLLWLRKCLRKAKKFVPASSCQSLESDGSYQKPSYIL
#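 System: HUVEC / Compound: single concentration / Signal: immunofluorescence imaging / Read-out: percent E-selectin-positive cells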
# EWS-Fli inh: inhibitors of EWS/Fli oncoprotein transcriptional activity; A673 NR0B1-luciferase reporter, viability-normalised; inhibition, % at 12.6 µM; actives 0.67% (n = 350,000);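 active means mean inhibition of at least 50% after viability correction, with every replicate also passing that limit; inconclusive means mean reaches 50% but only one of two replicates passes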;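 further: firefly luciferase signal divided by Alamar Blue viability fluorescence both relative to DMSO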
# AID977621: wild-type E. coli growth inhibition versus H69 humanized strain – H69 mutant RFP, wild-type GFP, cherry-pick, dose response. shares compounds with rRNA inh HTS. fluorescence, 24 h. activity change, negative = inhibition at 50 µM. 1,900 tested, under 10 active;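 active means Wild-type ribosome reporter drop at least double the humanized mutant ribosome reporter drop, growth loss under a set limit; inconclusive means no clear call, values can overlap the other calls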;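 further: wild-type GFP and H69 mutant RFP strains grown together 50/50 in each well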
# AID977628: E. coli growth inhibition, wild-type GFP versus h24 humanized RFP strain, dose response, h24 mutant RFP vs wild-type GFP, cherry-pick; shares compounds with rRNA inh HTS; E. coli WT GFP strain growth, fluorescence, 24 h; activity change, negative = inhibition at 50 µM; 1,900 tested, under 10 active; AID 977628;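 active means compound lowering the normal-ribosome reporter at least twice as much as the humanized-ribosome reporter, growth loss under a set limit; inconclusive means no clear call, values can overlap the other calls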;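 further: wild-type GFP and h24 humanized RFP strains co-cultured 1 to 1 per well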
# Starred values were filed as active, the others as inactive; ? = inconclusive; . = no result given; ! = not active in a repeat.
SMILES,LGR2 antag,rRNA inh HTS,E-sel inducer,EWS-Fli inh,AID977621,AID977628
C[C@@H]1CCCCO[C@H](CN(C)C)[C@H](C)CN([C@@H](C)CO)C(=O)c2cc(NC(=O)NC3CCCCC3)ccc2O1,11.9,3.0,-0.1,-5.2,.,.
O=C(CSCc1c(Cl)cccc1Cl)NCc1ccccn1,16.6,-22.8*,3.9,10.2,-5.63,-2.1
COc1cccc(CSc2nnc(C(F)(F)F)n2Cc2ccc(F)cc2)c1,7.7,-28.8,.,-7.1,.,.
Cc1cc(C)c(OCC(=O)OCC(=O)N2CCc3ccccc3C2)c(C)c1,-12.7,-15.8*,-0.3,3.0,.,-9.6
Cc1cc(C)nc(SCCC(=O)Nc2ccccc2Cl)n1,2.9,-17.9*,.,3.0,.,-14.5
CC(=O)Nc1ccc2c(c1)C(=O)N(C)[C@H]1CC[C@H](CC(=O)Nc3cn(C)nc3C)O[C@@H]1CO2,-12.8,4.4,0.1,4.9,.,.
CC(=O)N(C)C[C@H]1OCc2ccccc2-c2c(n(C)c3ccccc23)C(=O)N([C@H](C)CO)C[C@H]1C,-5.2,-0.1,-0.4,-3.1,.,.
CNC(=O)c1ccc(Nc2nnc(-c3ccc(C(N)=O)cc3)c3ccccc23)cc1,-1.6,5.9,0.1,12.4,.,.
CCN(c1ccccc1)S(=O)(=O)c1ccc2c(c1)N(C(C)=O)CCO2,3.9,3.0,.,.,.,.
CN1CCSc2ccc(C(=O)Nc3cccc(F)c3)cc21,-48.0,-23.4*,.,-114.1,-2.85,-5.54
COc1ccccc1CC(=O)NCc1csc(-c2cccs2)n1,-22.0,-21.2*,0.0,-74.7,-11.3,5.69
CN(C)CCCn1c(=O)n(Cc2ccco2)c(=O)c2c3c(sc21)CCCCC3,20.5,-26.5*,-0.3,13.0,-20,?
CC(=O)Nc1cccc(NC(=O)CCN2C(=O)c3ccccc3S2(=O)=O)c1,15.6,-14.5*,.,6.0,?,-13.1
CCN(CC)c1nc(Oc2ccc(C(=O)OC)cc2)nc(N2CCOCC2)n1,0.8,-15.7*,0.5,5.5,-7.25,-15.9
Cc1cccc(SCC(=O)Nc2ccccc2[N+](=O)[O-])c1,-11.5,-25.8*,.,1.0,-4.29,-15.4
O=C(CSCc1ccc(Br)cc1)NCc1ccccn1,-1.3,-19.4*,.,-1.2,1.89,0.689
Cc1cc(C)c2[nH]c(C(=O)Nc3ccc4c(c3)OCO4)cc2c1,-13.0,-18.6,.,-51.5,.,.
CCCNC(=O)C[C@@H]1CC[C@H]2[C@@H](COC[C@H](O)CN2C(=O)Nc2c(C)noc2C)O1,-17.9,-1.2,-0.1,-6.8,.,.
COc1ccc2c3c([nH]c2c1)[C@H](CO)N(Cc1ccccc1)CC31CN(CC2CC2)C1,.,-5.0,.,.,.,.
O=C(Nc1ccccc1)N[C@H]1CC[C@@H](CCNS(=O)(=O)c2ccccc2F)O[C@@H]1CO,7.5,1.6,-1.6,4.8,.,.
CCN(c1cccc(C)c1)S(=O)(=O)c1ccc2c(c1)NC(=O)CS2,-10.3,-27.8,.,.,.,.
O=C(COC(=O)C1CC1)Nc1nc(-c2ccc(F)c(F)c2)cs1,-26.9,-24.0*,0.1,-33.6,-6.52,.
O=C(Nc1ccccc1)N1CC(=O)N2[C@H](C1)[C@H](c1ccc(C#CC3CCCC3)cc1)[C@@H]2CO,-2.5,-3.1,1.8,17.0,.,.
CC1CCCC(NC(=O)COC(=O)Cc2c[nH]c3ccccc23)C1C (stereo not given),1.9,-29.1*,2.3,7.3,-13.5,-13.5
O=C(NCCc1ccc(Cl)cc1)c1ccc2nc[nH]c2c1,-6.0,-31.8*,.,-17.0,.,?
SMILES,LGR2 antag,rRNA inh HTS,E-sel inducer,EWS-Fli inh,AID977621,AID977628
Cc1noc(C)c1NC(=O)Nc1ccc2c(c1)C(=O)N([C@H](C)CO)C[C@@H](C)[C@H](CN(C)C(=O)Nc1ccc3c(c1)OCO3)OCCCC[C@@H](C)O2,-7.4,-2.0,-0.1,-1.7,-8.35,?
COc1cc(N=C2C(=O)N3CCCc4cccc2c43)cc(OC)c1,4.2,.,.,.,.,.
CCCNC(=O)N(C)C[C@@H]1Oc2ncc(C3=CCCCC3)cc2C(=O)N([C@H](C)CO)C[C@@H]1C,-4.7,-2.5,0.0,-11.0,.,.
COC(=O)c1cc(C(=O)N2CCN(c3ncccn3)CC2)cc([N+](=O)[O-])c1,-3.9,1.6,-0.1,-6.4,.,.
O=C(NC1CCCC1)c1ccc([N+](=O)[O-])s1,6.2,-20.4*,-1.1,-5.7,-17.2,-3.93
C[C@@H]1CCCCO[C@H](CN(C)C(=O)CCCN(C)C)[C@H](C)CN([C@H](C)CO)C(=O)c2cc(NC(=O)Nc3cccc4ccccc34)ccc2O1,7.5,2.0,0.3,-1.7,.,?
c1ccc(-c2nc(-c3cccnc3)cs2)cc1,-54.3,-23.8*,.,-69.5,?,.
CCCN1CCN(C(=O)c2ccc(Sc3ccc(C)cc3)c(NC(C)=O)c2)CC1,-1.1,-12.7*,.,10.9,-22,-3.77
Cc1ccccc1-c1ccc2c(c1)O[C@@H](CN(C)C(=O)C1CC1)[C@@H](C)CN([C@@H](C)CO)S2(=O)=O,-9.9,-2.6,1.2,-5.7,.,.
CCCN1[C@@H]2c3ccc(/C=C/c4ccccc4)c(=O)n3C[C@@H]2[C@@H](CO)[C@@H]1C(=O)N1CCOCC1,-0.9,1.7,1.7,5.4,.,.
C[C@@H]1CCCCO[C@H](CN(C)C)[C@@H](C)CN([C@H](C)CO)C(=O)c2cc(NC(=O)CCCN(C)C)ccc2O1,9.1,2.7,-0.1,-4.5,.,.
C[C@H](CO)N1C[C@H](C)[C@@H](CN(C)Cc2ccc(C(=O)Nc3ccccc3N)cc2)Oc2ccc(NC(=O)C3CC3)cc2CC1=O,23.5,-0.2,1.9,26.9,.,.
COc1ccccc1C1CCN(C(=O)c2cccs2)CC1,17.2,-25.2*,13.6,3.1,2.25,-11.3
COc1ccc2c3c([nH]c2c1)[C@H](CO)N(C(=O)CN(C)C)CC31CCN(CC2CCCC2)CC1,-7.1,5.7,-0.2,1.7,.,.
CC(=O)Nc1cccc(C(=O)/C=C/c2ccc(N(C)C)cc2)c1,-39.3,-5.8,-1.7,-55.5,.,.
C[C@@H]1NS(=O)(=O)c2c(F)cccc2O[C@@H]1c1ccccc1,8.9,-21.8*,-0.5,-3.3,.,?
C[C@@H]1CCCCO[C@@H](CN(C)S(=O)(=O)c2ccc(Cl)cc2)[C@H](C)CN([C@@H](C)CO)C(=O)c2cc(NC(=O)CCC(F)(F)F)ccc2O1,4.0,0.4,0.2,-9.8,.,.
